# Experimental data as given in ChEMBL document CHEMBL1143324, “New N-substituted 9-azabicyclo[3.3.1]nonan-3alpha-yl phenylcarbamate analogs as sigma2 receptor ligands: synthesis, in vitro characterization, and evaluation as PET imaging and chemosensitization agents” (Bioorg Med Chem, 2009).
# Assays:
# [1] = target: Sigma non-opioid intracellular receptor 1 (Cavia porcellus, UniProt Q60492); test: Displacement of [3H](+)-pentazocine from sigma 1-type opioid receptor in guinea pig brain homogenates; format: tissue-based
# Chain of Sigma non-opioid intracellular receptor 1 (Q60492 whole entry): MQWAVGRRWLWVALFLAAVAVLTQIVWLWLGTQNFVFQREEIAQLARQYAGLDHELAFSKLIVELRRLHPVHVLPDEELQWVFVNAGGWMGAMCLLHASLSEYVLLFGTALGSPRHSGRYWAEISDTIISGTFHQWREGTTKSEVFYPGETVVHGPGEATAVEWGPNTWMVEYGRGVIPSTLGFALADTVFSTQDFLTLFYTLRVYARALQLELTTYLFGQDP
# [2] = Displacement of [3H]RHM-1 from sigma 2-type opioid receptor in rat liver homogenates; format: tissue-based
# [3] = Selectivity ratio, Ki for sigma 1 receptor in guinea pig brain homogenates to Ki for sigma 2 receptor in rat liver homogenates; format: tissue-based
# [4] = Partition coefficient, log P of the compound; format: physicochemical; settings: octanol/water
# [5] = target: T1, 5-hydroxytryptamine receptor 3A (Homo sapiens, UniProt P46098); test: Binding affinity to 5HT3 receptor
# T1 sequence (P46098 whole entry): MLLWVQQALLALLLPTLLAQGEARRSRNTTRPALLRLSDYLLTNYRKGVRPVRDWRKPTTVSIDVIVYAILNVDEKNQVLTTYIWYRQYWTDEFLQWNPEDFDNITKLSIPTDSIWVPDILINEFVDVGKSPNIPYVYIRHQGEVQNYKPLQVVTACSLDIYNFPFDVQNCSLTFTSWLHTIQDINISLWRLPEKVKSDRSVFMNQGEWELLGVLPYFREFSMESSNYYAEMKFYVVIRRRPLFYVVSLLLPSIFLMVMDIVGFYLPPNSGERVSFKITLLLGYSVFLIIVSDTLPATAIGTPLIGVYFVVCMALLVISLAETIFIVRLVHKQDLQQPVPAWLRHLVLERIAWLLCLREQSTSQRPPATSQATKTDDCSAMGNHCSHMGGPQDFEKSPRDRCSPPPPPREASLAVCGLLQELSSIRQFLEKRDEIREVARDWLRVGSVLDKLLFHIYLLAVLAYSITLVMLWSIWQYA
# [6] = target: 5-hydroxytryptamine receptor 4 (Homo sapiens, UniProt Q13639); test: Binding affinity to 5HT4 receptor
# Chain of 5-hydroxytryptamine receptor 4 (Q13639 whole entry): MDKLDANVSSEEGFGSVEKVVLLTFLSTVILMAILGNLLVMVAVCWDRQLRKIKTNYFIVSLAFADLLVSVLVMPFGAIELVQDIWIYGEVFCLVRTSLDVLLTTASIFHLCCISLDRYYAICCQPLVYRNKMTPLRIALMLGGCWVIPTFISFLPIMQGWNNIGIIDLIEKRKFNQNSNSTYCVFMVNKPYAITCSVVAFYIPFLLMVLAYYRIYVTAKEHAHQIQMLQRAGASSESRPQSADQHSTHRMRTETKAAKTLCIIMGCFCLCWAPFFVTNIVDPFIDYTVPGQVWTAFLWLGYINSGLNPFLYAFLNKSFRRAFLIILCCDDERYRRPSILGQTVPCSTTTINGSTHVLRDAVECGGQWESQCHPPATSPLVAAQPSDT
# EMT6 = test: Binding affinity to sigma 2 receptor in mouse EMT6 cell membrane homogenates; format: cell membranes; settings: tested as the 18F-labelled form
# Blood [7] = test: Biodistribution in iv dosed mouse EMT6 cells bearing BALB/c mouse blood after 30 mins; format: ADME, organism-based; settings: in vivo, 0.5 h
# Method in brief: (§1)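 Female BALB/c mice were implanted s.c. in the scapular region with ~5×10^5 EMT-6 cells in PBS 11 days earlier, giving tumors of ~100-150 mg. The 18F tracer (~20 µCi per 150 µL, in 10% ethanol/90% water) was given via tail vein, and mice were killed at 5 min, 30 min, 1 h or 2 h. Tissues were weighed and gamma-counted against a diluted injected-dose standard, giving %ID/g.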
# Blood [8] = test: Biodistribution in iv dosed mouse EMT6 cells bearing BALB/c mouse blood after 1 hr; format: ADME, organism-based; settings: in vivo; method in brief: as §1
# Liver [9] = test: Biodistribution in iv dosed mouse EMT6 cells bearing BALB/c mouse liver after 5 mins; format: ADME, organism-based; settings: in vivo; method in brief: as §1
# Liver [10] = test: Biodistribution in iv dosed mouse EMT6 cells bearing BALB/c mouse liver after 30 mins; format: ADME, organism-based; settings: in vivo, 0.5 h; method in brief: as §1
# Kidney = test: Biodistribution in iv dosed mouse EMT6 cells bearing BALB/c mouse kidney after 1 hr; format: ADME, organism-based; settings: in vivo; method in brief: as §1
# Muscle tissue [11] = test: Biodistribution in iv dosed mouse EMT6 cells bearing BALB/c mouse muscle after 30 mins; format: ADME, organism-based; settings: in vivo, 0.5 h; method in brief: as §1
# Muscle tissue [12] = test: Biodistribution in iv dosed mouse EMT6 cells bearing BALB/c mouse muscle after 1 hr; format: ADME, organism-based; settings: in vivo; method in brief: as §1
# Heart [13] = test: Biodistribution in iv dosed mouse EMT6 cells bearing BALB/c mouse heart after 5 mins; format: ADME, organism-based; settings: in vivo; method in brief: as §1
# Heart [14] = test: Biodistribution in iv dosed mouse EMT6 cells bearing BALB/c mouse heart after 30 mins; format: ADME, organism-based; settings: in vivo, 0.5 h; method in brief: as §1
# Brain [15] = test: Biodistribution in iv dosed mouse EMT6 cells bearing BALB/c mouse brain after 30 mins; format: ADME, organism-based; settings: in vivo, 0.5 h; method in brief: as §1
# Brain [16] = test: Biodistribution in iv dosed mouse EMT6 cells bearing BALB/c mouse brain after 1 hr; format: ADME, organism-based; settings: in vivo; method in brief: as §1
# Bone = test: Biodistribution in iv dosed mouse EMT6 cells bearing BALB/c mouse bone after 2 hrs; format: ADME, organism-based, Bone element; settings: in vivo; method in brief: as §1
# [17] = Biodistribution in tumor of iv dosed mouse EMT6 cells bearing BALB/c mouse after 5 mins; format: ADME, organism-based, Neoplasm; settings: in vivo; method in brief: as §1
# [18] = Biodistribution in tumor of iv dosed mouse EMT6 cells bearing BALB/c mouse after 2 hrs; format: ADME, organism-based, Neoplasm; settings: in vivo; method in brief: as §1
# [19] = Ratio of drug level in tumor to blood of mouse EMT6 cells bearing BALB/c mouse after 5 mins; format: ADME, cell-based; settings: emt6, 5 min
# Method in brief: (§2)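 Tumor-to-tissue ratios were calculated from %ID/g values at 5 min, 30 min, 1 h and 2 h. The 18F tracer (~20 µCi, tail vein, 10% ethanol/90% water) was given to female BALB/c mice bearing s.c. EMT-6 tumors (~5×10^5 cells implanted 11 days prior; ~100-150 mg). Tissues were gamma-counted against a diluted standard of the injected dose.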
# [20] = Ratio of drug level in tumor to blood of mouse EMT6 cells bearing BALB/c mouse after 30 mins; format: ADME, cell-based; settings: emt6, 0.5 h; method in brief: as §2
# [21] = Ratio of drug level in tumor to blood of mouse EMT6 cells bearing BALB/c mouse after 1 hr; format: ADME, cell-based; settings: emt6, 1 h; method in brief: as §2
# [22] = Ratio of drug level in tumor to blood of mouse EMT6 cells bearing BALB/c mouse after 2 hrs; format: ADME, cell-based; settings: emt6, 2 h; method in brief: as §2
# [23] = Ratio of drug level in tumor to muscle of mouse EMT6 cells bearing BALB/c mouse after 5 mins; format: ADME, cell-based; settings: emt6, 5 min; method in brief: as §2
# [24] = Ratio of drug level in tumor to muscle of mouse EMT6 cells bearing BALB/c mouse after 30 mins; format: ADME, cell-based; settings: emt6, 0.5 h; method in brief: as §2
# [25] = Ratio of drug level in tumor to muscle of mouse EMT6 cells bearing BALB/c mouse after 1 hr; format: ADME, cell-based; settings: emt6, 1 h; method in brief: as §2
# [26] = Ratio of drug level in tumor to muscle of mouse EMT6 cells bearing BALB/c mouse after 2 hrs; format: ADME, cell-based; settings: emt6, 2 h; method in brief: as §2
# [27] = Ratio of drug level in tumor to fat of mouse EMT6 cells bearing BALB/c mouse after 5 mins; format: ADME, cell-based; settings: emt6, 5 min; method in brief: as §2
# [28] = Ratio of drug level in tumor to fat of mouse EMT6 cells bearing BALB/c mouse after 30 mins; format: ADME, cell-based; settings: emt6, 0.5 h; method in brief: as §2
# [29] = Ratio of drug level in tumor to fat of mouse EMT6 cells bearing BALB/c mouse after 1 hr; format: ADME, cell-based; settings: emt6, 1 h; method in brief: as §2
# [30] = Ratio of drug level in tumor to fat of mouse EMT6 cells bearing BALB/c mouse after 2 hrs; format: ADME, cell-based; settings: emt6, 2 h; method in brief: as §2
# [31] = Ratio of drug level in tumor to muscle of […] EMT6 cells bearing BALB/c mouse after 5 mins; format: ADME, cell-based; settings: emt6, 5 min
# [32] = Ratio of drug level in tumor to muscle of […] EMT6 cells bearing BALB/c mouse after 30 mins; format: ADME, cell-based; settings: emt6, 0.5 h
# [33] = Ratio of drug level in tumor to muscle of […] EMT6 cells bearing BALB/c mouse after 1 hr; format: ADME, cell-based; settings: emt6, 1 h
# [34] = Ratio of drug level in tumor to muscle of […] EMT6 cells bearing BALB/c mouse after 2 hrs; format: ADME, cell-based; settings: emt6, 2 h
compound,measurement,setting,value
COc1ccc(C)cc1C(=O)NCCCCN1CCc2cc(OO)c(OO)cc2C1,Ki,[1],3080 nM
same,Ki,[2],10.3 nM
C=CCN1C2CCCC1CC(OC(=O)Nc1cc(C)ccc1OC)C2 (configuration not stated),Ki,[1],1260 nM
same,Ki,[2],85.9 nM
same,Ratio Ki,[3],15
same,logP,[4],2.86
COc1ccc(C)cc1NC(=O)OC1CC2CCCC(C1)N2Cc1ccncc1 (configuration not stated),Ki,[1],1560 nM
same,Ki,[2],522 nM
same,Ratio Ki,[3],3
same,logP,[4],2.94
COc1ccc(C)cc1NC(=O)OC1CC2CCCC(C1)N2Cc1ccc(N(C)C)cc1 (configuration not stated),Ki,[1],1440 nM
same,Ki,[2],2.58 nM
same,Ratio Ki,[3],557
same,logP,[4],3.02
COc1ccc(C)cc1NC(=O)OC1CC2CCCC(C1)N2CCc1ccc(CCF)cc1 (configuration not stated),Ki,[1],2630 nM
same,Ki,[2],276 nM
same,Ratio Ki,[3],10
same,logP,[4],3.69
COc1ccc(CCN2C3CCCC2CC(OC(=O)Nc2cc(C)ccc2OC)C3)cc1 (configuration not stated),Ki,[1],447 nM
same,Ki,[2],126 nM
same,Ratio Ki,[3],4
same,logP,[4],3.22
COc1ccc(C)cc1NC(=O)OC1CC2CCCC(C1)N2Cc1ccccc1 (configuration not stated),Ki,[5],> 1000 nM
same,Ki,[2],3.1 nM
same,Ki,[6],> 1000 nM
COc1ccc(C)cc1NC(=O)OC1CC2CCCC(C1)N2Cc1cccnc1 (configuration not stated),Ki,[1],2350 nM
same,Ki,[2],184 nM
same,Ratio Ki,[3],13
same,logP,[4],2.7
O=C(CCCN1CCC(O)(c2ccc(Cl)cc2)CC1)c1ccc(F)cc1 [HALOPERIDOL],logP,[4],3.36
CCn1c(=O)n(C(=O)NC2CC3CCC(C2)N3C)c2ccccc21 (configuration not stated),Ki,[5],1 nM
same,Ki,[1],6300 nM
same,Ki,[2],32 nM
same,Ki,[6],13 nM
COc1ccc(C)cc1NC(=O)OC1CC2CCCC(C1)N2Cc1ccc(CCF)cc1 (configuration not stated),Ki,[1],1710 nM
same,Ki,[2],0.82 nM
same,Ratio Ki,[3],2090
same,Activity,EMT6,2 nM
COc1ccc(C)cc1NC(=O)OC1CC2CCCC(C1)N2CCc1ccc(N(C)C)cc1 (configuration not stated),Ki,[1],1870 nM
same,Ki,[2],195 nM
same,Ratio Ki,[3],10
same,logP,[4],3.36
COc1ccc(C)cc1NC(=O)OC1CC2CCCC(C1)N2Cc1ccc(CC[18F])cc1 (configuration not stated),Activity,Blood [7],0.99 % ID/g
same,Activity,Blood [8],0.93 % ID/g
same,Activity,Liver [9],21.14 % ID/g
same,Activity,Liver [10],28.5 % ID/g
same,Activity,Kidney,10.38 % ID/g
same,Activity,Muscle tissue [11],2.9 % ID/g
same,Activity,Muscle tissue [12],1.92 % ID/g
same,Activity,Heart [13],18.49 % ID/g
same,Activity,Heart [14],3.7 % ID/g
same,Activity,Brain [15],2.12 % ID/g
same,Activity,Brain [16],1.55 % ID/g
same,Activity,Bone,5.68 % ID/g
same,Activity,[17],1.39 % ID/g
same,Activity,[18],4.08 % ID/g
same,Activity,[19],0.82 % ID/g
same,Activity,[20],3.67 % ID/g
same,Activity,[21],3.86 % ID/g
same,Activity,[22],6.96 % ID/g
same,Activity,[23],0.3 % ID/g
same,Activity,[24],1.32 % ID/g
same,Activity,[25],1.92 % ID/g
same,Activity,[26],2.53 % ID/g
same,Activity,[27],0.65 % ID/g
same,Activity,[28],0.45 % ID/g
same,Activity,[29],0.41 % ID/g
same,Activity,[30],0.32 % ID/g
same,Activity,[31],0.01 % ID/g
same,Activity,[32],0.22 % ID/g
same,Activity,[33],0.42 % ID/g
same,Activity,[34],0.82 % ID/g
COc1ccc(C)cc1NC(=O)OC1CC2CCCC(C1)N2Cc1ccc(F)nc1 (configuration not stated),Ki,[1],2510 nM
same,Ki,[2],572 nM
same,Ratio Ki,[3],4
same,logP,[4],3.21
COc1ccc(C)cc1NC(=O)OC1CC2CCCC(C1)N2CCF (configuration not stated),Ki,[1],2000 nM
same,Ki,[2],143 nM
same,Ratio Ki,[3],14
same,logP,[4],2.85
COc1ccc(CN2C3CCCC2CC(OC(=O)Nc2cc(C)ccc2OC)C3)cc1 (configuration not stated),Ki,[1],323 nM
same,Ki,[2],40.7 nM
same,Ratio Ki,[3],8
same,logP,[4],3.3
COc1ccc(C)cc1NC(=O)OC1CC2CCCC(C1)N2Cc1ccc(SC)cc1 (configuration not stated),Ki,[1],2020 nM
same,Ki,[2],8190 nM
same,logP,[4],3.92
